{"source": "paper PMC7286548", "about": "(Cell chemical biology, 2020)", "key": {"PI5P4Kγ": {"biological_target": "T1, PI5P4Kγ (Homo sapiens, UniProt Q8TBX8)", "T1 sequence (Q8TBX8 1-421)": "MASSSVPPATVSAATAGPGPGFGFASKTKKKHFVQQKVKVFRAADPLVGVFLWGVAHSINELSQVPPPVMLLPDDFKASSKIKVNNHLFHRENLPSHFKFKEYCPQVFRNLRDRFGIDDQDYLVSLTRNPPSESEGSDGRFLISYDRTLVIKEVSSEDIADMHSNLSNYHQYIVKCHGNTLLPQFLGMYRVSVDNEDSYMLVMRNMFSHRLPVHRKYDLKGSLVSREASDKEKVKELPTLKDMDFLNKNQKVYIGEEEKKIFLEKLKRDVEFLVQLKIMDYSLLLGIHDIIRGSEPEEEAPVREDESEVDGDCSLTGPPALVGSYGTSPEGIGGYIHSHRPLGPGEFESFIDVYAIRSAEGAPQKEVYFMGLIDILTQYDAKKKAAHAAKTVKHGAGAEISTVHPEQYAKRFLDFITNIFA", "assay": "Radiometric TLC kinase assay", "assay_type": "biochemical", "details": "Fig. S1B-C"}, "PI5P4Kα [1]": {"biological_target": "T2, PI5P4Kα (Homo sapiens, UniProt P48426)", "T2 sequence (P48426 1-406)": "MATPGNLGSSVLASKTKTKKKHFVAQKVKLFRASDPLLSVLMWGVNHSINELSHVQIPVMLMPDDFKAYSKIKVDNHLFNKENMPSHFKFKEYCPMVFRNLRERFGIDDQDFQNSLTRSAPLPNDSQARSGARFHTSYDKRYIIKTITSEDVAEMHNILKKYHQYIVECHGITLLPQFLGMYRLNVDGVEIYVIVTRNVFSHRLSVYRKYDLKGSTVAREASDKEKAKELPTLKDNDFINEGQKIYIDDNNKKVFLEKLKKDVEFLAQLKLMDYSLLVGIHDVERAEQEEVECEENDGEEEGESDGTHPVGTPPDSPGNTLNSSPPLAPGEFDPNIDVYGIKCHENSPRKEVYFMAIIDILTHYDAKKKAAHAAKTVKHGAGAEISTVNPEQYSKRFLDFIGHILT", "assay": "Radiometric TLC kinase assay", "assay_type": "biochemical", "in_short": "(§1)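 Purified PI5P4K (0.1 μg) was preincubated with DMSO or test compound at various concentrations in 50 mM HEPES pH 7.4, 10 mM MgCl2. Sonicated lipid substrate, 10 μM unlabeled ATP and [γ-32P]ATP were then added. Reaction ran 10 min at room temperature. Radiolabeled PI(4,5)P2 product was quantified by phosphorimager.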"}, "PI5P4Kβ [2]": {"biological_target": "T3, PI5P4Kβ (Homo sapiens, UniProt P78356)", "T3 sequence (P78356 1-416)": "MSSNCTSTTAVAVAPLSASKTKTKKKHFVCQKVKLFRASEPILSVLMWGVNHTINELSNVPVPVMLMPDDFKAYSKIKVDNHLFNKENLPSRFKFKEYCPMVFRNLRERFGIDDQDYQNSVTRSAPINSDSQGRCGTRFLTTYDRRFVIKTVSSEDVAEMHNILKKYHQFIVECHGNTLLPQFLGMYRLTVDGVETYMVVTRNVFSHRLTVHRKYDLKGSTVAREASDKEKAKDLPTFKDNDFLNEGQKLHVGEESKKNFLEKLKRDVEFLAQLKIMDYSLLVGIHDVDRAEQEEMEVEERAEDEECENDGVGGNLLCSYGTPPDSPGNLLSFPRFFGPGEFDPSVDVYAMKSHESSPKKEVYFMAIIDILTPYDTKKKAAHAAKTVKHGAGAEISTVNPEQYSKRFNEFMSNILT", "assay": "Radiometric TLC kinase assay", "assay_type": "biochemical", "in_short": "as §1"}, "PI5P4Kα [3]": {"biological_target": "T2, PI5P4Kα", "assay": "Intact electrospray MS covalent labeling", "assay_type": "binding", "details": "within 2 h; 5 μM inhibitor, 37°C", "in_short": "(§2)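 Intact mass read by LC-ESI-MS on reversed phase. Modified site mapped by TCEP (10 mM final) reduction, iodoacetamide (22.5 mM final) alkylation, Asp-N or Glu-C digestion overnight at 37°C, then nanoLC-MS.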"}, "AML/ALL cell lines": {"tested_on": "AML/ALL cell lines", "assay": "72 h Cell-Titer Glo proliferation assay", "assay_type": "cell-based", "details": "all six AML/ALL cell lines", "in_short": "(§3)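 Cells plated in 96- or 384-well format and treated with test compound over a concentration range for 72h. Viability read by CellTiter-Glo luminescence. Leukemia lines cultured per ATCC/DSMZ recommendations in 5% CO2. K562 and KU812F came from an outside lab.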"}, "[4]": {"biological_target": "top off-targets except for BRK and ABL1", "assay": "Z'LYTE kinase assay", "assay_type": "biochemical", "details": "Fig. S4A", "in_short": "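ATP at apparent Km. Kinases tested were TYK2, RPS6KA4 (MSK2), CSNK2A2 (CK2α2), KIT and PDGFRB.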"}, "HeLa cells [5]": {"tested_on": "HeLa cells", "assay": "TFEB nuclear localization immunofluorescence", "assay_type": "cell-based", "details": "0.25-1.0 μM overnight"}, "PIKfyve [6]": {"biological_target": "T4, PIKfyve (Homo sapiens, UniProt Q9Y2I7)", "T4 sequence (Q9Y2I7 whole entry)": "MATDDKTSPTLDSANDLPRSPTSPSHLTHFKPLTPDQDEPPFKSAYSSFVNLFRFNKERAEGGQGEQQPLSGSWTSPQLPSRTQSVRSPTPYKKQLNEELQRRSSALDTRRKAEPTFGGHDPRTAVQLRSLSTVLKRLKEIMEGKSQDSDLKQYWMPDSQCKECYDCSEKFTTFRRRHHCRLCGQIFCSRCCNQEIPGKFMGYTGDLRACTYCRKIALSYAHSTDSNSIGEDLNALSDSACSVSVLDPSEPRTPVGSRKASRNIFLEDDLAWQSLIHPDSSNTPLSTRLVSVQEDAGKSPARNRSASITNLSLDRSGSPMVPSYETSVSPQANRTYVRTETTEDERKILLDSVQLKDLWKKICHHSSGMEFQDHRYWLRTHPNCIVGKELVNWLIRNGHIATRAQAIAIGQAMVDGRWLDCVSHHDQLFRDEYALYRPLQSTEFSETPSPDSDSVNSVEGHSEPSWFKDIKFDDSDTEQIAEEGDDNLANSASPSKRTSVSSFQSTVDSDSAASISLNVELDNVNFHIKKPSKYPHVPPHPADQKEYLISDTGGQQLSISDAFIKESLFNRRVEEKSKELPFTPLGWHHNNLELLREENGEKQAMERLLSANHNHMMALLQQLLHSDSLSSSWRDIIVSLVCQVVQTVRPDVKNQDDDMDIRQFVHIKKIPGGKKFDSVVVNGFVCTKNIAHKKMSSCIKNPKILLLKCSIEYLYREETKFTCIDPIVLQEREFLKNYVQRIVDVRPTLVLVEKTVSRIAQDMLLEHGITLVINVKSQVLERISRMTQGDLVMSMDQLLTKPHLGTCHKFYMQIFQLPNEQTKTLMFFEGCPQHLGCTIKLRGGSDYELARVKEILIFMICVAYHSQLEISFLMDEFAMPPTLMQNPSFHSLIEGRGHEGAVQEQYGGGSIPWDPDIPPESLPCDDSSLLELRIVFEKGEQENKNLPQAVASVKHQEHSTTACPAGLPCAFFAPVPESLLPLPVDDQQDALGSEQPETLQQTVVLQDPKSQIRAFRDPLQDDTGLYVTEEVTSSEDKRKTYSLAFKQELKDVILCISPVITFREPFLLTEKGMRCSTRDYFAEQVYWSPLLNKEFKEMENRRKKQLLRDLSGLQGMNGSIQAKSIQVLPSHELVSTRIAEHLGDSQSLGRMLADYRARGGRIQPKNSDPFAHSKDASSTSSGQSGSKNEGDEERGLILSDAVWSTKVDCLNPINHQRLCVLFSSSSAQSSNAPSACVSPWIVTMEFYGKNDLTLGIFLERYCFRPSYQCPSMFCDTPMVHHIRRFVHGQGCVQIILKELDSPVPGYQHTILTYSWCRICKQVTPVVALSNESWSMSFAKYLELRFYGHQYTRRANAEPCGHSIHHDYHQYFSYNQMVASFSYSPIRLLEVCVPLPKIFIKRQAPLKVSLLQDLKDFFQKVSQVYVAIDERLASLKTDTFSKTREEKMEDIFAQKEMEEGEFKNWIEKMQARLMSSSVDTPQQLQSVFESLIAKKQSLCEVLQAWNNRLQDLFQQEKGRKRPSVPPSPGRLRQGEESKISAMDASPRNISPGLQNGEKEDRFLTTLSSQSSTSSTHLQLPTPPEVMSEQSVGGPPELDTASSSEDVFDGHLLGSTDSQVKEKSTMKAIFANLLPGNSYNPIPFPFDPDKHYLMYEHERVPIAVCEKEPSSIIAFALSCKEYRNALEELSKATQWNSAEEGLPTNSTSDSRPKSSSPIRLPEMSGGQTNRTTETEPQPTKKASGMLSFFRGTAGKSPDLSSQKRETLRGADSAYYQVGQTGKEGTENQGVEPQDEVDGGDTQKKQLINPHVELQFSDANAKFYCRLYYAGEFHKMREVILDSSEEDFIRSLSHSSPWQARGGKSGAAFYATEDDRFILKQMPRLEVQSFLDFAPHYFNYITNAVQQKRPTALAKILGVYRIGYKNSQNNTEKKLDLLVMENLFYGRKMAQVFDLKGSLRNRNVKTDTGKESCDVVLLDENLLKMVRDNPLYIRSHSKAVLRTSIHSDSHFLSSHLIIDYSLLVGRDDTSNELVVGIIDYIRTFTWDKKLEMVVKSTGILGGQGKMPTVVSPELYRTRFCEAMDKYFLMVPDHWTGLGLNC", "assay": "DiscoverX KINOMEScan", "assay_type": "binding"}, "K562 and KU812F": {"tested_on": "K562 and KU812F", "assay": "Proliferation of BCR-ABL translocation containing cell lines", "assay_type": "cell-based", "details": "Fig. S4C", "in_short": "as §3"}, "HeLa cells [7]": {"tested_on": "HeLa cells", "assay": "RFP-GFP-LC3B tandem sensor autophagy flux assay", "assay_type": "cell-based", "details": "1 μM, 16 hours", "in_short": "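HeLa cells (DMEM, 10% FBS) on coverslip-bottomed dishes were transduced with 40 particles/cell of the RFP-GFP-LC3B tandem sensor and cultured 16–24h. They were then exposed to DMSO, 50 μM chloroquine or 1 μM test compound for 16h. Live imaging at 37°C in phenol red-free DMEM by spinning-disk confocal microscopy.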"}, "PI5P4K": {"tested_on": "PI5P4K", "assay": "Competitive streptavidin pulldown after pre-treating HEK293T cells", "assay_type": "cell-based", "in_short": "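HEK293T cells grown to 90–95% confluence were pretreated 6h with DMSO or varying test compound concentrations, then washed twice in cold PBS. Lysis on ice 60 min with protease inhibitors, cleared 20,000 × g 15 min at 4°C, protein-equalized by BCA. Lysates were rotated overnight at 4°C with 1 μM biotinylated probe, then 2h at RT, then on streptavidin resin 2h at 4°C. Beads washed ×5, boiled in LDS 95°C 10 min, immunoblotted.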"}, "PI4P5Kβ": {"biological_target": "PI4P5Kβ (Homo sapiens, UniProt O14986)", "sequence (O14986 whole entry)": "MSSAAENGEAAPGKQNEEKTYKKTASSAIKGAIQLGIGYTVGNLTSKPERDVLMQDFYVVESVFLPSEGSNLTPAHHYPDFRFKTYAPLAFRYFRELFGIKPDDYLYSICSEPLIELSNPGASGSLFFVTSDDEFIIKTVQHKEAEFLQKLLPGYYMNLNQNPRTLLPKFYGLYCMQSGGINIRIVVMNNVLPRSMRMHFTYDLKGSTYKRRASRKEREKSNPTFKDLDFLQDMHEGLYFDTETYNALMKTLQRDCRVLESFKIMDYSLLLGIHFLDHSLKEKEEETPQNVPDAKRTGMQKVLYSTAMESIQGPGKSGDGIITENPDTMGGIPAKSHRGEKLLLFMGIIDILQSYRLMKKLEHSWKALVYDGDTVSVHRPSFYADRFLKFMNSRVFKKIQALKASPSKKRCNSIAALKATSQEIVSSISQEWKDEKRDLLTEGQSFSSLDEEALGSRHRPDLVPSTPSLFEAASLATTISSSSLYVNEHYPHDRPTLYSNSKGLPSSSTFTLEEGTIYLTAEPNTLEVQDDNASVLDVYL", "assay": "Lipid kinase off-target inhibition assay", "assay_type": "biochemical", "details": "Fig. S3C"}, "PI4P5Kγ": {"biological_target": "PI4P5Kγ (Homo sapiens, UniProt O60331)", "sequence (O60331 whole entry)": "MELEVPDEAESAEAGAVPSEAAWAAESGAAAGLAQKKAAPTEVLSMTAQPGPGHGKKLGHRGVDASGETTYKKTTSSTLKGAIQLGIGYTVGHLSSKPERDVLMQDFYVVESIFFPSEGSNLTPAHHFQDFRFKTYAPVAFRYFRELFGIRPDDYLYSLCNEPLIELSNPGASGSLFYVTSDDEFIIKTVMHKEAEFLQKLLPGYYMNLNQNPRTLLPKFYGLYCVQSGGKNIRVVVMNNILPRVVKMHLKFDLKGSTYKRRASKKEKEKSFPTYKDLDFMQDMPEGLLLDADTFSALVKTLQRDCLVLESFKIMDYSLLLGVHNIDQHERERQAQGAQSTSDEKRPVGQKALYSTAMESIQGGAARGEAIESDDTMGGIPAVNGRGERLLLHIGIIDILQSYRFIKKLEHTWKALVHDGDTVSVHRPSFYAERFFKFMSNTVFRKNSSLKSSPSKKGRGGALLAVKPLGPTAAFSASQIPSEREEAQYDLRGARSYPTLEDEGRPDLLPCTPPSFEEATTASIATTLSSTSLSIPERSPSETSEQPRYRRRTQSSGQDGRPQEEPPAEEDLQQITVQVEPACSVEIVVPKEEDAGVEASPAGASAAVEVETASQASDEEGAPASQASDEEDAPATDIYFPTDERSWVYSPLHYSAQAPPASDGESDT", "assay": "Lipid kinase off-target inhibition assay", "assay_type": "biochemical", "details": "Fig. S3C"}, "PI4P5Kα": {"biological_target": "PI4P5Kα (Homo sapiens, UniProt Q99755)", "sequence (Q99755 whole entry)": "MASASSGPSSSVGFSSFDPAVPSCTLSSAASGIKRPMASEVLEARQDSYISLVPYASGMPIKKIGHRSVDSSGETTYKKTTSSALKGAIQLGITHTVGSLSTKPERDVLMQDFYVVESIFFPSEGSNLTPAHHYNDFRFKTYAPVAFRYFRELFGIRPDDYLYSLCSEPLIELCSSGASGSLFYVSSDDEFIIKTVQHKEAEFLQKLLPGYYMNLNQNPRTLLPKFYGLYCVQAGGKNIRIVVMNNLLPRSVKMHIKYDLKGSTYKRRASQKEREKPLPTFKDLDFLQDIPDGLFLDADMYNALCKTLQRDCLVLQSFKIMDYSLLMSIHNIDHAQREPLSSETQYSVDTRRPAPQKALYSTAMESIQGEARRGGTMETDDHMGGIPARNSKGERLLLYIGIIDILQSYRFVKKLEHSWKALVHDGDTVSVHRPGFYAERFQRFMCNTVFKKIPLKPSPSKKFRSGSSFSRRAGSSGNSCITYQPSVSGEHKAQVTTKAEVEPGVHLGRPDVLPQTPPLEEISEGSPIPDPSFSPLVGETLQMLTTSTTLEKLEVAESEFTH", "assay": "Lipid kinase off-target inhibition assay", "assay_type": "biochemical", "details": "Fig. S3C"}, "PIKfyve [8]": {"tested_on": "PIKfyve", "assay": "Vacuolar enlargement assay in Vero cells", "assay_type": "cell-based"}, "PIKfyve [9]": {"biological_target": "T4, PIKfyve", "assay": "Fixed time-point ADP-Glo assay", "assay_type": "biochemical"}, "PI5P4Kβ [10]": {"biological_target": "T3, PI5P4Kβ", "assay": "Intact electrospray MS covalent labeling", "assay_type": "binding", "details": "within 2 h; 5 μM inhibitor, 37°C", "in_short": "as §2"}}, "note": "pIC50: −log10 of the molar value."}
{"smiles": "CN(C)C/C=C/C(=O)Nc1cccc(C(=O)Nc2ccc(Nc3nccc(-c4cccnc4)n3)cc2)c1", "note": "[JNK-IN-7, reference compound]", "values": [{"measurement": "inhibition of kinase activity (in words)", "setting": "PI5P4Kγ", "value": "inhibit"}, {"measurement": "inhibition of kinase activity (in words)", "setting": "PI5P4Kα [1]; Fig. S1B-C", "value": "inhibit"}, {"measurement": "inhibition of kinase activity (in words)", "setting": "PI5P4Kβ [2]; Fig. S1B-C", "value": "inhibit"}]}
{"smiles": "CN(C)C/C=C/C(=O)Nc1ccc(C(=O)Nc2cccc(Nc3cc(-c4c[nH]c5ccccc45)ncn3)c2)cc1", "note": "[THZ-P1-2]", "values": [{"measurement": "covalent labeling", "setting": "PI5P4Kα [3]", "value": 100, "unit": "%"}, {"measurement": "anti-proliferative IC50 (in words)", "setting": "AML/ALL cell lines", "value": "low micromolar range"}, {"measurement": "IC50 (in words)", "setting": "[4]", "value": "micromolar range"}, {"measurement": "nuclear TFEB accumulation (in words)", "setting": "HeLa cells [5]", "value": "increase"}, {"measurement": "% DMSO control", "setting": "PIKfyve [6]", "value": 6.4, "unit": "% DMSO control"}, {"measurement": "potency at killing cells versus imatinib, nilotinib and dasatinib (in words)", "setting": "K562 and KU812F", "value": "markedly less potent"}, {"measurement": "GFP signal of RFP-GFP-LC3B sensor (in words)", "setting": "HeLa cells [7]", "value": "marked increase"}, {"measurement": "RFP signal of RFP-GFP-LC3B sensor (in words)", "setting": "HeLa cells [7]", "value": "moderate increase"}, {"measurement": "earliest time of on-target engagement in washout pulldown", "setting": "PI5P4K; 1 μM compound treatment, washout at 2 and 4 hours", "value": 2, "unit": "h"}, {"measurement": "competition of pulldown by 1 μM dtb-THZ-P1-2 (in words)", "setting": "PI5P4K; pre-treatment of HEK293T cells", "value": "compete and block pulldown"}, {"measurement": "IC50 (in words)", "setting": "PI4P5Kβ", "value": "low micromolar"}, {"measurement": "IC50 (in words)", "setting": "PI4P5Kγ", "value": "low micromolar"}, {"measurement": "IC50 (in words)", "setting": "PI4P5Kα", "value": "low micromolar"}, {"measurement": "inhibition of PI-4,5-P2 formation", "setting": "PI5P4Kα [1]; 0.7 μM", "value": "approximately 75%"}, {"measurement": "inhibition of PIKfyve in cells (in words)", "setting": "PIKfyve [8]; 1 μM", "value": "failed to show inhibition"}, {"measurement": "pIC50", "setting": "PIKfyve [9]", "value": 7.40}, {"measurement": "covalent labeling", "setting": "PI5P4Kβ [10]", "value": 100, "unit": "%"}, {"measurement": "inhibition of PI-4,5-P2 formation", "setting": "PI5P4Kβ [2]; 0.7 μM", "value": "~50", "unit": "%"}]}
{"smiles": "Cc1cccc(/C=N/Nc2cc(N3CCOCC3)nc(OCCc3ccccn3)n2)c1", "note": "[apilimod, reference compound]", "values": [{"measurement": "concentration causing substantial vacuolar enlargement", "setting": "PIKfyve [8]; positive control", "value": 10, "unit": "nM"}]}
